Among the data in the RNAGym collection of RNA variant scans (doi:10.1126/science.aae0568) are yeast fitness values, retold here.

Variants at the floor of the assay were thinned out.

The chains are these.
B1: tRNA (parent)
chain: GUUCCGUUGGCGUAAUGGUAACGCGUCUCCCUCCUAAGGAGAAGACUGCGGGUUCGAGUCCCGUACGGAACG

In the data set the parent is B1. The data set can be described thus: yeast fitness relative to wild type (ratio to wild type); higher = fitter; tRNA-Arg(CCU), competitive growth, 37 C, YPD. Summed up: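 Start and end populations of a pooled competition were compared by 100-nucleotide paired-end sequencing of gene amplicons. The Saccharomyces cerevisiae strains carried tRNA-Arg(CCU) gene variants at the native genomic locus, synthesised with a 3% per-site mutation rate at 69 sites, and competed in YPD at 37°C for 24 hours in six parallel replicates. Darwinian fitness relative to wild type was based on the change in genotype frequencies. Genotypes required ≥ 100 starting reads, and estimates < 0.5 were set to 0.5.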
Take GUUCCGUUGGCGUAAUGGUAACACGUCUCCCUCCUAAGGAGAAGACUGCGGGUUCGAGCCCCGUACGAAACG [G23A U59C G68A]: the yeast fitness is no more than 0.5.
GUUCCGUUGGCGUAAUGGUAACCCGUCUCCCUCCUAAGGAGAAGACUGUGGGUUCGAGUCCAGUAAGGAACG [G23C C49U C62A C66A]: the yeast fitness is no more than 0.5.
In the case of GUUCCGUUGGCGUAAUGGUAACGCGUCUCCCUCCUAAGGAGAAGACUGAGGGUUCGUGUCCCGUACGGACCG [C49A A57U A70C] it was 0.518; in that of GUUCCGUUAGCGUAAUGGUAACGCGUGUCCCUCAUAAGGAGAAGAGUGCGGGUUCGAGUCCCGUACGGAACG [G9A C27G C34A C46G], no more than 0.5.
As for GUUCCGUUGCCGUUAUGGAAAUGCGUCUCCCUCCUAAGGAGAAGACUGCGGGUUCGAGUUCCGUACGCAACG [G10C A14U U19A C22U C60U G68C], the yeast fitness is no more than 0.5.
Consider GUUCCGUCGGCGUAAUGGUAACACGUCUCCCUCAUAAGGAGUAGAAUGCGGGUUGGAGUCCCGUGCGGAACG [U8C G23A C34A A42U C46A C55G A65G], for which the yeast fitness is no more than 0.5.
Next, GUUCCGUUGGCGAAAUGGUAACGCGUCUCUCUCCUAAGGAGAAGACUGCGGGUUGGACUCCCCUAUGGAACG [U13A C30U C55G G58C G63C C66U]: no more than 0.5.
In the case of GUUCCGUUGGCGCAAUGGUAAAGCGUCUUCCUCCUAAGGAGAAGACUGCGGGUUCGAGUCCCGUACGGAACG [U13C C22A C29U] it was no more than 0.5; in that of GUUCCGUUGGCGUAAUAGUAACGCGUCUCCCUCCUACGGAGAAGACUGCGGCUUCCAGUACCGAACGGAACG [G17A A37C G52C G56C C60A U64A], no more than 0.5.
As to GUUCCGUUGGCGUAAUGGUAGCGCGUCUCCCUCCUAAGGAGAAGACUGCGGGUUCGAGUCCCGUACGGAACG [A21G], the yeast fitness was 1.
For GUUCCGUUGGCGUAAUGGUACCGCGGCUCCCUCCUAAGGAGACGACUGCGGGUUCGAGUCCCGUACGGAACG [A21C U26G A43C], the yeast fitness was no more than 0.5.
Turning to GUUCCGUUGGCGUAAUGGUAACGCGUCUCCCUCCAAAGGAGAAGACUGCGGGUUCGAGACCCGUACGGAACG [U35A U59A], the yeast fitness is 0.591.
Next, GUUACGUUGGCGUAUUGGUAACGCGUCUCCCUCCUAAGGAGAAGACUACGGGUUCGAGUCCCGUACGGAACG [C4A A15U G48A]: 0.559.
In the case of GUUCCGUUGGGGUAAUGGUAACGCGUCUCCCUCCUAAGGAGAAGACUGCGGGUUCGAGUCCCGUUCGGUACG [C11G A65U A69U] it was 0.625.
In the case of GUUCCGUUGGCGUAAUGGUAACGCGUCUCCCUCGUAAGGAGAAGACUGCCGGUUGGAGUACCGUACGGAACG [C34G G50C C55G C60A] it was 0.715; in that of GUUCCGUGGGCGUAAUGGUACCGCGUCUCCCUCCUAAGGAGAAGAUUGCGGGUUCGAGUCCCGUACGGAACG [U8G A21C C46U], 0.554.
As for GUUCCGUUGGCGUAAUGGUAACGCGUCUACCUCCAAAGGAGAAGACUGCGGGUUCGAGUCCCGUACCGAACG [C29A U35A G67C], the yeast fitness is no more than 0.5.
With GUUCCGUUGGCGUAAUGGUAACGCGUCUCCCUCCUAAGGAGAAGUCUGUGGGUUCGAGUCCCGUUCGGAACG [A45U C49U A65U], the yeast fitness worked out at 0.755.
In the case of GUUCCGUUGGCGUAAUGGUAACGCGUCUCCCUCCUAGAGAGAAGACUGCGGGUUUGAGGCCCGUACGGAACG [A37G G38A C55U U59G] it was no more than 0.5.
Next, GUUCCGGUGGCGUAAUGGUGGCGCGUCUCCCUCCUAACGAGAAGACUGCCGGUUCGAGUCCCGUACGGAACG [U7G A20G A21G G38C G50C]: no more than 0.5.
Next, GUUCCGUUGGCGUAGUGGUAACGCGUCUCCCUCCUAAGAAGAAGACUGCGGGUUCGAGUCCGGUACGGAACG [A15G G39A C62G]: 0.568.
On to GUUGCGUUGGCGUAUUGGUAACGCGUCUCCCUCCUAAGGAGAAGACUGCGGGUUCCAGACCCGUACGGAACG [C4G A15U G56C U59A], for which the yeast fitness is no more than 0.5.
Next, GUUCCGUUGACGUAAUGGUAACGCGUCUCCCUCCUAAGGAGAAGACUGCGGGUUCGAGUCACGUACGGAACG [G10A C61A]: no more than 0.5; GUUCCGCUGGCGUAAUGGUAACGCGUCUCCCUCCUAAGGGGAAGACUGCGGGUUCGAGUCCCGUACGGAACG [U7C A40G]: 0.822.
With GUUCCGUUGGCGUAAUGGUAACGUGUCUCCCUCCUACGCAGAGGACUGCGGGUUCGAGUCCCGUACGGAACG [C24U A37C G39C A43G], the yeast fitness was no more than 0.5.
In the case of GUUCCGUUGGCGUAAUGGUAACGCGUCUCCCUCCUUAAGAGAAGACUGGGGGUUCGAGUGCCGUACGGAGCG [A36U G38A C49G C60G A70G] it was 0.592; in that of GUUCCGUUGCCGUAAUGGUAACGCGUCGCCCUGCUAAGGAGAAGACUGUGGGUUCGAGUCCCGUACGGAACG [G10C U28G C33G C49U], no more than 0.5; in that of GUUCCGUUGCCGUUAUGGAAAUGCGUCUCCCUCCUAAGGAGAAGACUGCGGGUUCGAGUCCCGUACGAAACG [G10C A14U U19A C22U G68A], no more than 0.5.
In the case of GUUCCGUUGGCGUAAUGGUAACGCGUCUGCCUCCUAAGGAGAACACUGGGGGUUCGAGUCGCGUACGGAACG [C29G G44C C49G C61G], the yeast fitness is no more than 0.5.
Next, GUUCCGUUGGAGUAAUGAUAACGCGUCUCCCUCCUAAGGAGAAGACUGCGGGUUCGAGUCCCGUACGAAACG [C11A G18A G68A]: no more than 0.5.
Next, GUUCCCUUGGUGUAAUGGUAACGCGUCUCCGUCCUGAGGAGAAGACUCCGGGUUCGAGUCCCGUACCGAACG [G6C C11U C31G A36G G48C G67C]: no more than 0.5; GUUCCGUUAGCGUAAUGGUAACGCGUCUCCCUCCUAAGGAGAAGACUCCGGGUUCGAGUCCCGUACGGAACG [G9A G48C]: 0.985; GUUCCGUUGGCGUAAUGGUAACGCGUCUCCCUCCUAUGGAGAAGACUGCGGGUUAGAGUCCCGUACGGAACG [A37U C55A]: no more than 0.5.
For the variant GUUCCGUUGGCGUAAUGGUAACGCGUCUCCUUCCUAAGGUGAAGACUGCGGGUUCGAGCCCCGUACGGAUCG [C31U A40U U59C A70U], the yeast fitness was no more than 0.5.
Next, GUUCCGUUGGCGUAAUGGUAACGCGUCUCCCUCCUAAGGUGAAGACUGCGGGUUCGAGUCCCGUACGCAACG [A40U G68C]: 0.741; GUUCCGUUGGCGUAAUGGUAACGCGUCUCCCUGCUAACGAGAAGACUGCGGGUUCGAGUCCCGUACGGACCG [C33G G38C A70C]: 0.705.
As for GUUACGUUGGCGUCAUGGUAACGUAUCUCCCUCAUAAGGAGAAGACUGCGGGUUCGAGUCCCGUACGGAACG [C4A A14C C24U G25A C34A], the yeast fitness was found to be 0.571.
